In ChEMBL document CHEMBL4020757, “Lathyrol and epoxylathyrol derivatives: Modulation of Cdr1p and Mdr1p drug-efflux transporters of Candida albicans in Saccharomyces cerevisiae model” (Bioorg Med Chem, 2017):
Converted amounts (≈) assume the structure as drawn.

What was measured:
[1] = test system: Saccharomyces cerevisiae; experiment: Antifungal activity against Saccharomyces cerevisiae AD over-expressing Candida albicans CDR1 after 48 hrs; type: functional
Outline: (§1)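 Yeast (10⁴ cells) grown in YEPD at 30 °C for 48 h with inhibitors at 0.25-400 μM (DMSO stocks); growth read by optical density, inhibitor-free growth set as 100%. MIC80 = concentration giving 80% growth inhibition. RI = MIC80 in AD-CDR1 or AD-MDR1 divided by MIC80 in control AD1-8u⁻. Means ± SD, duplicate samples, at least three independent experiments.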

[2] = test system: Candida albicans; experiment: Inhibition of Candida albicans CDR1 expressed in Saccharomyces cerevisiae AD assessed as potentiation of fluconazole-induced antifungal activity against Saccharomyces cerevisiae AD by measuring fold reduction in fluconazole MIC80 by checkerboard method
Outline: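 AD-CDR1 cells (10⁴) grown 48 h at 30 °C in a CLSI checkerboard, fluconazole 4-209 μM crossed with compound 0.25-400 μM, growth read by optical density. Fold reduction is derived from the fluconazole MIC alone versus the fluconazole MIC in combination.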

[3] = test system: Saccharomyces cerevisiae; experiment: Antifungal activity against Saccharomyces cerevisiae AD over-expressing Candida albicans MDR1 after 48 hrs; type: functional; outline: as §1
[4] = Lipophilicity, log P of the compound; type: physicochemical; details: octanol/water
[5] = test system: Saccharomyces cerevisiae; experiment: Resistance index, ratio of MIC80 for Saccharomyces cerevisiae AD over-expressing Candida albicans CDR1 to MIC80 for Saccharomyces cerevisiae AD1-8u(-); type: functional; outline: as §1
[6] = test system: Candida albicans; experiment: Inhibition of Candida albicans MDR1 expressed in Saccharomyces cerevisiae AD assessed as ratio of compound MIC80 in combinantion with fluconazole to compound alone MIC80 for Saccharomyces cerevisiae AD by checkerboard method
Outline: (§2)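 Checkerboard per CLSI with 10⁴ cells of AD-CDR1, AD-MDR1 or AD1-8u⁻, grown 48 h at 30 °C. Fluconazole 4-209 μM crossed with compound 0.25-400 μM, growth read by optical density. Compound FIC is the compound MIC in combination with fluconazole divided by its MIC alone.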

[7] = test system: Saccharomyces cerevisiae; experiment: Synergistic antifungal activity against Saccharomyces cerevisiae AD1-8u(-) assessed as ratio of compound MIC80 in combinantion with fluconazole to compound alone MIC80 by checkerboard method; type: functional; outline: as §2
[8] = test system: Candida albicans; experiment: Inhibition of Candida albicans MDR1 expressed in Saccharomyces cerevisiae AD assessed as reduction in nile red dye efflux at 70 uM after 30 mins by flow cytometry relative to control
Outline: (§3)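 AD-CDR1 or AD-MDR1 cells grown in YEPD at 30 °C with shaking from OD600 0.1 to 0.25, then resuspended as a 5% suspension in 1:2 YEPD:water. Nile Red (final 7 μM) added with or without compound at 70 μM, 30 min at 30 °C. Cells washed twice and 10,000 cells analysed by flow cytometry. Efflux rate expressed relative to untreated control cells. Means ± SD, three independent experiments.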

[9] = test system: Candida albicans; experiment: Inhibition of Candida albicans CDR1 expressed in Saccharomyces cerevisiae AD assessed as ratio of compound MIC80 in combinantion with fluconazole to compound alone MIC80 for Saccharomyces cerevisiae AD by checkerboard method; outline: as §2
[10] = test system: Candida albicans; experiment: Inhibition of Candida albicans MDR1 expressed in Saccharomyces cerevisiae AD assessed as potentiation of fluconazole-induced antifungal activity against Saccharomyces cerevisiae AD by checkerboard method
Outline: (§4)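 Checkerboard per CLSI in AD1-8u⁻ control, AD-CDR1 or AD-MDR1 cells (10⁴ cells) grown 48 h at 30 °C. Fluconazole 4-209 μM crossed with compound 0.25-400 μM. Growth read by optical density. FIC of each agent is its MIC in combination divided by its MIC alone. FICI is the sum of the fluconazole and compound FICs, with values below 0.5 taken as synergy.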

[11] = test system: Saccharomyces cerevisiae; experiment: Potentiation of fluconazole-induced antifungal activity against Saccharomyces cerevisiae AD1-8u(-) by checkerboard method; type: functional; outline: as §4
[12] = test system: Saccharomyces cerevisiae; experiment: Resistance index, ratio of MIC80 for Saccharomyces cerevisiae AD over-expressing Candida albicans MDR1 to MIC80 for Saccharomyces cerevisiae AD1-8u(-); type: functional; outline: as §1
[13] = test system: Candida albicans; experiment: Inhibition of Candida albicans CDR1 expressed in Saccharomyces cerevisiae AD assessed as potentiation of fluconazole-induced antifungal activity against Saccharomyces cerevisiae AD by checkerboard method; outline: as §4
[14] = test system: Candida albicans; experiment: Inhibition of Candida albicans CDR1 expressed in Saccharomyces cerevisiae AD assessed as reduction in nile red dye efflux at 70 uM after 30 mins by flow cytometry relative to control; outline: as §3
[15] = test system: Saccharomyces cerevisiae; experiment: Antifungal activity against Saccharomyces cerevisiae AD1-8u(-) after 48 hrs; type: functional
Outline: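 S. cerevisiae AD1-8u⁻ control strain revived from glycerol stock on YEPD plates and grown in YEPD at 30 °C. 10⁴ cells exposed to compound at 0.25-400 μM for 48 h at 30 °C. Growth read as optical density, with no-inhibitor growth as 100%. MIC80 is the concentration giving 80% growth inhibition. Means ± SD of duplicates from at least three independent experiments.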

Compound | MIC80 [1] | fold change (FC) [2] | MIC80 [3] | logP [4] | Ratio [5] | Ratio [6] | Ratio [7] | inhibition [8] | Ratio [9] | fractional inhibitory concentration index (FICI) [10] | fractional inhibitory concentration index (FICI) [11] | Ratio [12] | fractional inhibitory concentration index (FICI) [13] | inhibition [14] | MIC80 [15]
CCC(=O)O[C@@H]1[C@@H]2[C@@H](OC(C)=O)[C@]3(CC[C@H]4[C@@H](/C=C(\C)C(=O)[C@@]2(OC(C)=O)C[C@@H]1C)C4(C)C)CO3 | 501 µM (≈ 246 µg/mL) | 23 | 498 µM (≈ 244 µg/mL) | 2.32 | 0.98 | 1 | 1 | 20% | 0.5 | 1.3 | 2 | 0.97 | 0.54 | 10% | 510 µM (≈ 250 µg/mL)
C=C1CC[C@H]2[C@@H](/C=C(\C)C(=O)[C@@]3(O)C[C@H](C)[C@H](O)[C@@H]3[C@H]1OC(=O)c1cccc(C(F)(F)F)c1)C2(C)C | 982 µM (≈ 497 µg/mL) | 52 | 867 µM (≈ 439 µg/mL) | 3.41 | 0.99 | 1 | 1 | 25% | 0.5 | 1.3 | 2 | 0.87 | 0.52 | 70% | 988 µM (≈ 500 µg/mL)
CC(=O)O[C@@H]1[C@@H]2[C@@H](OC(C)=O)[C@]3(CC[C@H]4[C@@H](/C=C(\C)C(=O)[C@@]2(OC(C)=O)C[C@@H]1C)C4(C)C)CO3 | 519 µM (≈ 247 µg/mL) | – | 529 µM (≈ 252 µg/mL) | 2.7 | 0.98 | 1 | 1 | 75% | 1 | 1.3 | 2 | 0.99 | 1.4 | 20% | 525 µM (≈ 250 µg/mL)
C=C1CC[C@H]2[C@@H](/C=C(\C)C(=O)[C@@]3(O)C[C@H](C)[C@H](O)[C@@H]3[C@H]1O)C2(C)C | 1520 µM (≈ 510 µg/mL) | – | 1480 µM (≈ 494 µg/mL) | 1.48 | 1.01 | 1 | 1 | 30% | 1 | 1.3 | 2 | 0.98 | 1.4 | 40% | 1500 µM (≈ 502 µg/mL)
C=C1CC[C@H]2[C@@H](/C=C(\C)C(=O)[C@@]3(O)C[C@H](C)[C@H](O)[C@@H]3[C@H]1OC(=O)c1cccc(OC)c1)C2(C)C | 992 µM (≈ 465 µg/mL) | – | 1120 µM (≈ 526 µg/mL) | 3.42 | 0.92 | 1 | 1 | 35% | 1 | 1.3 | 2 | 1.05 | 1.4 | 80% | 1070 µM (≈ 500 µg/mL)
COc1ccc(C(=O)O[C@@H]2[C@@H]3[C@@H](OC(=O)c4ccc(OC)cc4)[C@]4(CC[C@H]5[C@@H](/C=C(\C)C(=O)[C@@]3(O)C[C@@H]2C)C5(C)C)CO4)cc1 | 776 µM (≈ 480 µg/mL) | – | 861 µM (≈ 533 µg/mL) | 4.51 | 0.95 | 1 | 1 | 80% | 1 | 1.3 | 2 | 1.06 | 1.4 | 10% | 809 µM (≈ 501 µg/mL)
